# Assay results: ChEMBL document CHEMBL4477197, “Antitumor Activity of Spicatoside A by Modulation of Autophagy and Apoptosis in Human Colorectal Cancer Cells” (J Nat Prod, 2016)
# Active and inactive are the calls of the source. The calls are words filed in the database; no cut-off is given here.
# How the values were obtained:
# MDA-MB-231 = experiment: Antiproliferative activity against human MDA-MB-231 cells after 24 to 72 hrs by SRB assay; type: functional, cell-based
# How it was run: (§1)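 Cells from ATCC were grown at 37 °C in 5% CO2, in RPMI 1640 (A549, HCT116, SNU-638) or DMEM (MDA-MB-231, SK-HEP-1, MRC5) with 10% FBS. They were seeded at 6 × 10^3 cells/well for 24 h, then exposed for 72 h. Cells were TCA-fixed, stained with 0.4% SRB, and read at 515 nm against day-zero plates. IC50 came from nonlinear regression, as means ± SD.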
# SNU-638 = experiment: Antiproliferative activity against human SNU638 cells after 24 to 72 hrs by SRB assay; type: functional, cell-based; how it was run: as §1
# SK-HEP1 = experiment: Antiproliferative activity against human SKHEP1 cells after 24 to 72 hrs by SRB assay; type: functional, cell-based; how it was run: as §1
# MRC5 = experiment: Antiproliferative activity against human MRC5 cells after 24 to 72 hrs by SRB assay; type: cell-based; how it was run: as §1
# HCT-116 [1] = experiment: Induction of autophagy in human HCT116 cells assessed as vacuole formation in cytoplasm at 20 uM by inverted phase contrast microscopy relative to control; type: functional, cell-based
# How it was run: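 HCT116 cells were exposed to 20 μM compound or vehicle. Cytoplasmic vacuoles were inspected and photographed under an inverted phase-contrast microscope at 100×.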
# HCT-116 [2] = experiment: Induction of autophagy in human HCT116 cells assessed as upregulation of LAMP1 expression at 10 to 30 uM after 24 hrs by Western blot analysis; type: functional, cell-based
# How it was run: (§2)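 HCT116 cells were cultured 24 h with the indicated concentrations. Lysates were made in SDS buffer with NaF and orthovanadate and quantified by BCA; 10–30 μg protein was separated by 6–15% SDS-PAGE and transferred to PVDF. After 5% BSA blocking, blots were probed for LC3-II, beclin 1, p62, LAMP1 and cathepsin D, with ECL detection.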
# HCT-116 [3] = experiment: Induction of autophagy in human HCT116 cells assessed as downregulation of p62 expression at 10 to 30 uM after 24 hrs by Western blot analysis; type: functional, cell-based; how it was run: as §2
# HCT-116 [4] = experiment: Induction of autophagy in human HCT116 cells assessed as accumulation of LC3-2 at 20 uM after 24 hrs in presence of bafilomycin A1 by Western blot analysis; type: functional, cell-based
# How it was run: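 HCT116 cells were exposed 24 h to 20 μM compound, 2.5 nM bafilomycin A1, or both together. LC3-II was measured by Western blot with β-actin as internal standard. Blots are representative of three separate determinations.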
# [5] = Inhibition of PI3K/Akt/mTOR in human HCT116 cells assessed as downregulation of PI3K p85 at 10 to 30 uM after 24 hrs by Western blot analysis; type: cell-based
# How it was run: (§3)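 HCT116 cells (RPMI 1640, 10% FBS, 37 °C, 5% CO2) exposed to the compound for 24 h, then lysed in 2× SDS sample buffer with NaF and orthovanadate and boiled. BCA-normalised protein (10−30 μg) run on 6−15% SDS-PAGE and blotted to PVDF. Blocked in 5% BSA/PBS-Tween, probed for PI3K, PTEN, Akt and mTOR, and detected by ECL. Blots are representative of three determinations.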
# [6] = Inhibition of PI3K/Akt/mTOR in human HCT116 cells assessed as downregulation of PI3K p101 at 10 to 30 uM after 24 hrs by Western blot analysis; type: cell-based
# How it was run: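 HCT116 cells were lysed after 24 h with the indicated concentrations. PI3K, PTEN, Akt and mTOR were immunoblotted (SDS-PAGE, PVDF, 5% BSA block, ECL).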
# [7] = Inhibition of PI3K/Akt/mTOR in human HCT116 cells assessed as suppression of Akt phosphorylation at Ser473 at 10 to 30 uM after 24 hrs by Western blot analysis; type: cell-based; how it was run: as §3
# [8] = Inhibition of PI3K/Akt/mTOR in human HCT116 cells assessed as suppression of mTOR phosphorylation at Ser2448 at 10 to 30 uM after 24 hrs by Western blot analysis; type: cell-based; how it was run: as §3
# HCT-116 [9] = experiment: Induction of apoptosis in human HCT116 cells assessed as cell rounding after 48 hrs; type: functional, cell-based
# HCT-116 [10] = experiment: Cell cycle arrest in human HCT116 cells assessed as accumulation at subG1 phase at 20 uM after 48 hrs by propidium iodide staining based flow cytometry; type: functional
# HCT-116 [11] = experiment: Induction of apoptosis in human HCT116 cells at 20 uM after 48 hrs by Annexin V-FITC/propidium iodide staining based flow cytometry; type: functional
# How it was run: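 HCT116 cells were treated 48 h, then resuspended in binding buffer at 1 × 10^6 cells/mL. They were stained with annexin V-FITC and PI for 20 min at room temperature in the dark, diluted and analyzed immediately by flow cytometry for annexin V-positive cells. n = 3.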
# HCT-116 [12] = experiment: Induction of apoptosis in human HCT116 cells assessed as activation of PARP cleavage at 10 to 30 uM after 48 hrs by Western blot analysis; type: functional, cell-based
# How it was run: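 HCT116 cells were treated with the indicated concentrations for 48 h. Lysates were prepared in SDS sample buffer and 10–30 μg protein was separated by SDS-PAGE, blotted to PVDF and blocked in 5% BSA. Cleaved caspase-8, -9, -3 and PARP were detected by ECL.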
# HCT-116 [13] = experiment: Induction of apoptosis in human HCT116 cells assessed as increase in t-BID levels after 48 hrs by Western blot analysis; type: functional, cell-based
# HCT-116 [14] = experiment: Induction of apoptosis in human HCT116 cells assessed as increase in cytochrome c levels in cytosol after 48 hrs by Western blot analysis; type: functional, cell-based
# HCT-116 [15] = experiment: Induction of apoptosis in human HCT116 cells assessed as caspase 8 cleavage at 30 uM upto 48 hrs by Western blot analysis; type: functional, cell-based
# How it was run: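 Time course: HCT116 cells were exposed to 30 μM compound for 6, 12, 24, 36 and 48 h. LC3-II, beclin 1, cleaved caspase-8 and cleaved PARP were measured by Western blot (SDS-PAGE, PVDF, ECL) with β-actin as internal standard.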
# HCT-116 [16] = experiment: Induction of caspase 8 cleavage in human HCT116 cells at 30 uM after 48 hrs in presence of caspase 8 inhibitor z-IETD-FMK by Western blot analysis; type: functional, cell-based
# How it was run: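 HCT116 cells were cultured 48 h with 30 μM compound, with or without 20 μM z-IETD-FMK. Lysates were made in SDS loading buffer and 10–30 μg protein was resolved by 6–15% SDS-PAGE and transferred to PVDF. Blots were probed for cleaved caspase-8, beclin 1, cleaved beclin 1 and LC3-II, and detected by ECL.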
# Mus musculus = experiment: Induction of PARP cleavage in human HCT116 cells xenografted in BALB/c-nu mouse at 2.5 to 5 mg/kg, ip administered three times per week for 28 days measured post dosing by Western blot analysis; type: functional, organism-based
# How it was run: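 Excised xenograft tumors (2.5 or 5 mg/kg ip, three times weekly for 28 days) were frozen. Portions were thawed on ice and homogenized in Complete Lysis Buffer, then protein was quantified. Cleaved PARP was detected by Western blot with β-actin as internal standard; blots shown are representative of three determinations.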
structure (smiles),measurement,setting,value
C[C@H]1CC[C@@]2(OC1)O[C@H]1C[C@H]3[C@@H]4CC=C5C[C@@H](O)C[C@@H](O[C@@H]6O[C@H](C)[C@H](O)[C@H](O[C@@H]7OC[C@@H](O)[C@H](O)[C@H]7O)[C@H]6O[C@@H]6O[C@H](CO)[C@@H](O)[C@H](O)[C@H]6O)[C@]5(C)[C@H]4CC[C@]3(C)[C@H]1[C@@H]2C,IC50,MDA-MB-231,29.6 µM
same,IC50,SNU-638,14.8 µM
same,IC50,SK-HEP1,15.5 µM
same,IC50,MRC5,82 µM
same,Activity,HCT-116 [1],Active
same,Activity,HCT-116 [2],Active
same,Activity,HCT-116 [3],Active
same,Activity,HCT-116 [4],Active
same,inhibition,[5],Active
same,inhibition,[6],Active
same,inhibition,[7],Active
same,inhibition,[8],Active
same,Activity,HCT-116 [9],Active
same,Activity,HCT-116 [10],12.56%
same,Activity,HCT-116 [11],18.58%
same,Activity,HCT-116 [12],Active
same,Activity,HCT-116 [13],Dose-dependent effect
same,Activity,HCT-116 [14],Dose-dependent effect
same,Activity,HCT-116 [15],Active
same,Activity,HCT-116 [16],inactive
same,Activity,Mus musculus,Active
